Source: PubChem BioAssay (Broad Institute)
Sampled rows, rich in hits. Any-hit rate of the full collection: about 2.6%.
RAD52 inh: blocks human RAD52 DNA annealing. actives 0.46% (n = 360,000). inhibition, % at 18.7 µM. recombinant RAD52 DNA annealing, FRET fluorescence. AID 651710;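 active = every replicate showing at least 50% inhibition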
Target sequence (P43351 whole entry, looked up): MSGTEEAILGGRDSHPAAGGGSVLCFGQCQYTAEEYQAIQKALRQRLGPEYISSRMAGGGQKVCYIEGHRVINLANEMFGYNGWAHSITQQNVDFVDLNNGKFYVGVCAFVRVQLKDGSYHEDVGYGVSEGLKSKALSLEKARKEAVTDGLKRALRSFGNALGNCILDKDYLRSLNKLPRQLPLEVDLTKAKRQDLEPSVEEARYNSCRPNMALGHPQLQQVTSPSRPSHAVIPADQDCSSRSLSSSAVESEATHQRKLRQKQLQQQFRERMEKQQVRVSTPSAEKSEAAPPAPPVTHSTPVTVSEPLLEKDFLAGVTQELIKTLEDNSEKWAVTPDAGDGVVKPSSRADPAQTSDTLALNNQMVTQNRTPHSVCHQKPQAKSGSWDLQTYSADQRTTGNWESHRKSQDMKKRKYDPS
E-sel inducer: induces E-selectin expression in human endothelial cells | P16581 | HUVEC E-selectin immunofluorescence imaging; normalized: neutral wells 0, TNF-alpha wells 100 | activation, % at 7.58 µM | actives 0.37% (n = 260,000);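 active = mean E-selectin-positive cell signal at least 10% of the positive control, reached in at least 60% of replicates, without over 20% cell loss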
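assay system = HUVEC, human umbilical vein endothelial cells | input = 3,000 HUVEC seeded per well | medium = EGM-2 growth medium on 0.1% gelatin-coated wells | dosing = one compound dose added by pin transfer | signal = immunofluorescence imaging | read-out basis = % PE-positive cells | control set = TNF-alpha, DMSO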
Ecoli rRNA inh: inhibits bacterial ribosomal RNA function over humanized ribosomes; actives 1.6% (n = 350,000); E. coli WT GFP vs humanized-ribosome RFP mutants, fluorescence, 24 h; active compounds read low; DMSO median 0, no signal -100; AID 720706; GFP signal change (wild-type ribosome), % (no concentration beside the values);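 active = significant combined selectivity score with lowered wild-type GFP, culture density cut under 30%, mutant RFP and density less affected; inactive = any of these conditions unmet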
RAD54 branch: inhibitors of human RAD54 branch migration | Q92698 | inhibition, % at 10.4 µM | RAD54 Holliday junction branch migration, FAM/BHQ fluorescence | AID 602329 | actives 0.14% (n = 360,000);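 active = mean normalized replicate activity at least 40 and at least half of replicates scoring 40 or more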;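 also: 0% = median of neutral control wells and 100% = median of positive control wells; inhibitors cause a drop in the FAM fluorescence signal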
GSIS activator: GLuc luminescence reporter in INS-1E cells, primary screen for activators of glucose-dependent secretion of insulin | actives 0.61% (n = 370,000) | activation, % at 16.6 µM | AID 743287 | INS-1E GLuc reporter insulin secretion, 2-3 h;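 active = lowest replicate activation of at least 40%, so every replicate reaches that level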;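 also: 0% = median of neutral control wells and 100% = median of IBMX positive control wells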
MLL AF4-AF9 inh: inhibitors of human MLL-AF4/AF9 interaction; P42568; AlphaScreen, biotin-AF4 peptide binding to FLAG-AF9; inhibition, % at 10 µM; actives 0.47% (n = 350,000);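 active = every replicate reaching a set inhibition limit, whatever the replicate mean, cut at about 25% in these data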;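 also: 0% = plate neutral control median and 100% = total signal loss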
DNA binder FP: DNA binding artifact in RAD52 counter-screen. actives 8% (n = 1,000). shares compounds with RAD52 inh. AC50, µM. Salmon sperm DNA/acridine orange FP displacement;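 active = fitted half-maximal concentration for signal loss at or below twice the highest dose tested, in every separate run, actives reach about 64 µM in these data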
An asterisk follows results filed as active; i = inactive; ? = inconclusive; . = not tested or not shown.

SMILES	RAD52 inh	E-sel inducer	Ecoli rRNA inh	RAD54 branch	GSIS activator	MLL AF4-AF9 inh	DNA binder FP
C[C@@H]1CN([C@@H](C)CO)C(=O)Cc2cc(NC(=O)Nc3ccccc3)ccc2O[C@@H]1CN(C)C(=O)Nc1ccc(F)cc1	-1.8	0.0	2.4	13.1	-4.8	-0.1	.
CCCCCCCCCCCCCCC(O)C[N+](C)(CCO)CCO (stereo unspecified)	84.6*	2.0	-62.4	.	294.8*	6.6	?
CC(=O)OCCc1c2ccccc2c(CCCN(C)C)c2ccccc12	69.3*	.	14.6	.	.	-0.6	i
O=C(NCc1nc(-c2ccc(C(F)(F)F)cc2)no1)Nc1ccc(F)cc1F	-8.2	.	15.0	-1.5	.	0.3	.
O=C(NCC[C@@H]1CC[C@H](NC(=O)c2cccnc2)[C@@H](CO)O1)Nc1ccc(C(F)(F)F)cc1	7.2	-0.2	-58.0	-3.3	-15.0	10.7	.
O=c1oc(-c2ccccc2)nc2sc3c(c12)CCCC3	.	.	.	-18.9	1.9	.	.
CC(C)C#Cc1cnc2c(c1)C(=O)N([C@H](C)CO)C[C@H](C)[C@H](CN(C)C(=O)c1ccc3c(c1)OCO3)O2	20.6	-0.2	-1.7	4.1	-14.1	-3.3	.
CC(=O)Nc1cccc(Oc2nc(NCCN(C)C)nc3ccsc23)c1	89.5*	-0.7	6.2	11.2	.	5.2	i
CCN(CC)CCN(C(=O)c1ccc2ccccc2c1)c1nc2cc3c(cc2s1)OCO3	60.9*	3.2	-8.0	-1.6	-37.1	5.4	i
C[C@H](CO)N1C[C@H](C)[C@@H](CN(C)S(=O)(=O)c2ccc(F)cc2)Oc2ccc(NC(=O)CCC(F)(F)F)cc2CC1=O	-14.8	0.1	0.7	7.5	-2.3	-2.3	.
C[C@@H]1CN([C@@H](C)CO)C(=O)c2cc(NC(=O)CCCCCC(=O)Nc3ccccc3N)ccc2O[C@H]1CN(C)S(=O)(=O)c1ccc(Cl)cc1	-18.4	0.6	-8.7	.	-19.0	1.7	.
Cn1c(/C=N/Nc2nc3ccccc3[nH]2)nc2ccccc21	-3.8	.	-5.6	.	.	14.1	.
Cc1cc2cc(CNC(=O)NC3CCCCC3)ccc2n1C	66.3*	0.4	-4.3	10.7	.	12.0	i
O=C(Nc1cccc(Br)c1)c1ccc(CN2CCc3ccccc3C2)cc1	-14.8	0.4	2.6	-7.4	-12.6	0.4	.
COc1ccccc1OCC(=O)Nc1ccc(S(=O)(=O)Nc2cc(C)on2)cc1	-20.2	.	3.5	6.7	6.9	1.5	.
NCc1cc2c3c(c1)CCCN3CCC2	80.3*	-0.1	18.1	55.0*	8.6	51.3*	?
OC[C@@H]1CN(CCc2ccccc2)C[C@H](n2cnc3c(NCc4ccc(F)cc4)ncnc32)O1	74.5*	0.0	-2.5	-3.9	.	-0.5	i
Nc1cc(N)cc(C(=O)c2ccccc2)c1	89.1*	0.3	7.3	6.2	3.8	8.7	i
C/C=C/c1ccc([C@@H]2[C@@H](CN(C)S(C)(=O)=O)N(C(C)=O)[C@H]2CO)cc1	-40.6	-0.1	5.1	4.0	5.2	1.3	.
CCN1CCN(Cc2ccc(NC(=O)c3cccc(-c4ccc5nc(NC(=O)C6CC6)sc5n4)c3)cc2C(F)(F)F)CC1	66.6*	-7.9	-42.4	.	143.1*	10.4	i
O=c1oc(-c2ccccc2Br)nc2ccccc12	101.9*	1.0	-4.9	-4.0	1.6	-1.9	i
CCOc1cc2[nH]c(=S)n(Cc3ccc(C(=O)NCCN(CC)CC)cc3)c(=O)c2cc1OCC	52.6*	-0.3	14.5	44.6	15.7	-0.7	i
C[C@@H]1CN([C@@H](C)CO)S(=O)(=O)c2ccc(C#Cc3cccnc3)cc2O[C@H]1CN(C)CC1CCCC1	-51.0	0.3	-4.8	-0.6	8.2	-0.5	.
CC1CCCCN1CCNC(=O)c1cc2c(-c3ccccc3F)nn(C)c2s1 (stereo unspecified)	56.0*	0.1	-6.7	14.0	27.8	0.5	i
c1cncc(Nc2c3ccccc3nc3ccccc23)c1	59.1*	.	-4.0	78.1*	0.7	-12.9	i
SMILES	RAD52 inh	E-sel inducer	Ecoli rRNA inh	RAD54 branch	GSIS activator	MLL AF4-AF9 inh	DNA binder FP
CCS(=O)(=O)Nc1ccc2c(c1)C(=O)N(C)C[C@H](OC)[C@H](C)CN(C(=O)C1CC1)[C@@H](C)CO2	7.3	0.1	0.6	-4.5	1.6	0.6	.
CCN1CCN(c2cc(C)c3cc(NC(=S)N(CC)CC)ccc3n2)CC1	68.1*	-0.2	2.8	.	32.3	25.2*	i
C[C@H]1CN([C@@H](C)CO)C(=O)Cc2cc(NS(=O)(=O)c3ccc(Cl)cc3)ccc2O[C@H]1CN(C)C(=O)Nc1cccc2ccccc12	11.9	19.6	-2.9	-2.6	-10.2	3.3	.
CN(C)CCCN=c1cc(-c2ccccc2)oc2ccc(Cl)cc12	80.3*	0.5	-49.7	.	9.7	10.0	27.5µM*
C[C@]12CC[C@H](O)CC1=CCC1C2CC[C@@]2(C)C1CC[C@@H]2NC(=O)[C@@H](N)Cc1cnc[nH]1 (stereo partly specified)	79.9*	-0.3	3.3	-8.7	-0.1	1.5	i
OC(CN1CCCC1)Cn1ccc2ccccc21 (stereo unspecified)	62.1*	0.0	4.9	-0.5	-11.7	21.8	i
CCN(CC)CCNC(=O)CCc1c(C)nc2c(c(C)nn2-c2ccc(C)c(C)c2)c1C	6.5	-0.2	-2.7	27.0	4.7	6.7	i
CCn1cc(C(=O)NN)c(=O)c2cc(F)c(N3CCN(C)CC3)cc21	97.1*	0.1	-30.2	2.6	33.1	2.8	i
Cc1cccc(-c2ccc(C3[C@@H]4CN(Cc5cccnc5)C[C@H]3N4)cc2)c1 (stereo partly specified)	23.7	0.0	6.4	.	8.5	-3.0	.
CCOc1cccc(C(=O)Nc2ccc(N(CC)CC)cc2)c1	.	.	.	-0.7	.	.	.
Cc1cc(C)nc(N2CCCC(C(=O)NCc3ccc4c(c3)OCO4)C2)n1 (stereo unspecified)	-18.5	3.4	8.4	.	3.0	-2.5	.
CN(C)CCCN(C(=O)c1ccco1)c1nc2ccc(Br)cc2s1	57.1*	.	-2.6	.	-16.5	18.8	i
CCCN1C[C@H](C)[C@@H](OC)CN(C)C(=O)c2cc(NC(=O)c3cccc(F)c3)ccc2OC[C@@H]1C	11.2	-0.2	0.6	-4.1	-14.4	2.5	.
C[C@H](CO)N1C[C@H](C)[C@H](CN(C)CC2CCCCC2)Oc2c(NC(=O)C3CCCCC3)cccc2C1=O	-1.1	-0.1	0.8	4.9	-3.8	-2.0	.
CCC(=O)NC(=S)Nc1ccc(NC(=O)c2cccc([N+](=O)[O-])c2C)cc1	.	.	.	.	2.3	.	.
CO[C@H]1CN(C)C(=O)c2ccc(NC(=O)Nc3ccccc3F)cc2OC[C@@H](C)N(C)C[C@@H]1C	-0.3	0.0	-0.4	8.8	17.7	1.1	.
COc1ccccc1-n1c(=O)c(C#N)c(-c2ccc([N+](=O)[O-])cc2)c2cc(C(=O)c3cc(F)ccc3O)cnc21	-12.5	.	-4.0	.	-0.1	2.7	.
